Assay results from ChEMBL document CHEMBL4261600 (Eur J Med Chem, 2018).

What was measured:
MV4-11 = test: Antiproliferative activity against human MV4-11 cells after 72 hrs by Celltiter-Glo assay; type: functional; settings: MV4-11, 72 h
Procedure, shortened: (§1)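 Cells seeded at 3000/well in 96-well plates, exposed to serially diluted compound for 72 h at 37 °C, 5% CO2. Viability read by CellTiter-Glo luminescence and normalized to DMSO control. GI50 derived from curve fit, mean of three independent measurements. Culture media: DMEM/10% FBS for adherent lines; IMDM for MV4-11 and MEC-1/2; RPMI 1640 for suspension lines and CHL.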

GISTT1 = test: Antiproliferative activity against human GISTT1 cells after 72 hrs by Celltiter-Glo assay; type: functional; settings: GISTT1, 72 h; procedure, shortened: as §1
MOLM-13 = test: Antiproliferative activity against human MOLM13 cells after 72 hrs by Celltiter-Glo assay; type: functional; settings: MOLM-13, 72 h; procedure, shortened: as §1
[1] = Half life in mouse at 3 mg/kg, iv by LC-MS/MS analysis; type: ADME, organism-based; settings: in vivo
[2] = tested on: Tyrosine-protein kinase ABL1 (Homo sapiens), P00519 [M351T]; test: Binding affinity to human phosphorylated ABL1 M351T mutant (S229 to K512 residues) expressed in mammalian expression system assessed as remaining unbound target protein level at 1000 nM by Kinomescan method relative to control
Procedure, shortened: (§2)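 Single-point competition binding screen across a panel of 468 kinases and mutants, with the inhibitor at 1 μM. Binding is read out as percent of a DMSO control, and targets below 1 percent control were classed as strong binders.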

[3] = tested on: ALK tyrosine kinase receptor (Homo sapiens), Q9UM73 [L1196M]; test: Binding affinity to wild-type human partial length ALK L1196M mutant (I1088 to E1409 residues) expressed in mammalian expression system assessed as remaining unbound target protein level at 1000 nM by Kinomescan method relative to control
Procedure, shortened: (§3)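 Profiled in a KINOMEscan binding panel with the inhibitor at a single concentration of 1 μM. Binding to each kinase was read out as percent of control, relative to a DMSO control. Strong binders were defined as those with a percent control value below 1.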

[4] = molecular target: Cyclin-dependent kinase 7 (Homo sapiens) (UniProt P50613); test: Binding affinity to wild-type human full length CDK7 (M1 to L344 residues) expressed in mammalian expression system assessed as remaining unbound target protein level at 1000 nM by Kinomescan method relative to control
Sequence of Cyclin-dependent kinase 7 (Homo sapiens) (P50613 whole entry, the tested form may be a part): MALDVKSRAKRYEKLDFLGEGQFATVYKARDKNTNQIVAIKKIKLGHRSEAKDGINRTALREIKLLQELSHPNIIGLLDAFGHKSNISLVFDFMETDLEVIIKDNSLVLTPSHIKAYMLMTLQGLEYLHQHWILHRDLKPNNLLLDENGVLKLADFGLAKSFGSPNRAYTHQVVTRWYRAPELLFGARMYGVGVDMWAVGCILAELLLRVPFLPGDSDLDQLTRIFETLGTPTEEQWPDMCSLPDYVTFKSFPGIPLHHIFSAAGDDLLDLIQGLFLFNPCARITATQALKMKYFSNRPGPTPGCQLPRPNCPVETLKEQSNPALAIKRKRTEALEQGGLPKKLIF
Procedure, shortened: (§4)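 KINOMEscan competitive binding profile at 1 μM inhibitor. Remaining target binding reported as percent of DMSO control.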

[5] = molecular target: Cyclin-dependent kinase-like 1 (Homo sapiens) (UniProt Q00532); test: Binding affinity to wild-type human full length CDKL1 (M1 to I358 residues) expressed in mammalian expression system assessed as remaining unbound target protein level at 1000 nM by Kinomescan method relative to control; procedure, shortened: as §2
[6] = molecular target: Dual specificity protein kinase CLK3 (Homo sapiens) (UniProt P49761); test: Binding affinity to wild-type human full length CLK3 (M1 to R490 residues) expressed in bacterial expression system assessed as remaining unbound target protein level at 1000 nM by Kinomescan method relative to control; procedure, shortened: as §2
[7] = molecular target: Tyrosine-protein kinase CSK (Homo sapiens) (UniProt P41240); test: Binding affinity to wild-type human full length CSK (M1 to L450 residues) expressed in bacterial expression system assessed as remaining unbound target protein level at 1000 nM by Kinomescan method relative to control; procedure, shortened: as §4
[8] = molecular target: Rhodopsin kinase GRK1 (Homo sapiens) (UniProt Q15835); test: Binding affinity to wild-type human full length GRK1 (M1 to S563 residues) expressed in mammalian expression system assessed as remaining unbound target protein level at 1000 nM by Kinomescan method relative to control
Procedure, shortened: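 KINOMEscan competition binding panel run at 1 μM inhibitor; binding reported as percent of DMSO control (remaining target bound versus vehicle).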

[9] = molecular target: Tyrosine-protein kinase JAK1 (Homo sapiens) (UniProt P23458); test: Binding affinity to wild-type human partial length JAK1 JH2 pseudokinase domain (R537 to D855 residues) expressed in mammalian expression system assessed as remaining unbound target protein level at 1000 nM by Kinomescan method relative to control
Sequence of Tyrosine-protein kinase JAK1 (Homo sapiens) (P23458 whole entry, the tested form may be a part): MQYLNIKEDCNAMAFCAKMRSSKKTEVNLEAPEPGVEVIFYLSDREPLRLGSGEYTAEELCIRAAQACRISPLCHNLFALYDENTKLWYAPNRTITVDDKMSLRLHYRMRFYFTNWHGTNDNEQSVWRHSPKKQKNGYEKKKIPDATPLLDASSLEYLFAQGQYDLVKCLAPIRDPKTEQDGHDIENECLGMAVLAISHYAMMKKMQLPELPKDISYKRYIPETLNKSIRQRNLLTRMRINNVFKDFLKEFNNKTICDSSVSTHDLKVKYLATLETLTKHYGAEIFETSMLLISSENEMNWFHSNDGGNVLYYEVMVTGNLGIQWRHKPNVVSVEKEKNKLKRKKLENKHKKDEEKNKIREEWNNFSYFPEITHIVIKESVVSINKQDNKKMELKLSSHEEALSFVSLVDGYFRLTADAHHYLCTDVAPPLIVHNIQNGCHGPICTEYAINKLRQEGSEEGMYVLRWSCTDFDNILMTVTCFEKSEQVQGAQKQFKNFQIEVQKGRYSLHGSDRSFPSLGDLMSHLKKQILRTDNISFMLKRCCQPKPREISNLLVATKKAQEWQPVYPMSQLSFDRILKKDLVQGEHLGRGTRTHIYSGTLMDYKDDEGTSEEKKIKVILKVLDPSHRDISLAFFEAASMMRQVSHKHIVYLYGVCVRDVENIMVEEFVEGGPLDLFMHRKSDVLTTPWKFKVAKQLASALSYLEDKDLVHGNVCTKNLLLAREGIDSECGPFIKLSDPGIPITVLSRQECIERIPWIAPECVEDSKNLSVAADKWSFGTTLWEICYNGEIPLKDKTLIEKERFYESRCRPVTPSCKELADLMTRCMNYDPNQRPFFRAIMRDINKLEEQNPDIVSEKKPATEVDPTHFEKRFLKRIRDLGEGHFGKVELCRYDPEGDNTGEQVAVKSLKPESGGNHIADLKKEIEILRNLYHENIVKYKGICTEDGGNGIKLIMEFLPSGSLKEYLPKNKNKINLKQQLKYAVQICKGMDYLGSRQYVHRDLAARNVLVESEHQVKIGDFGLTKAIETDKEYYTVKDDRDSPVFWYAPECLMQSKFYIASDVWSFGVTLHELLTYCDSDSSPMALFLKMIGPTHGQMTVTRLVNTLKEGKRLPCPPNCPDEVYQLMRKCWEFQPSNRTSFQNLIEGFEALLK
Procedure, shortened: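 KINOMEscan binding panel of 468 kinases/mutants. Inhibitor was tested at a single concentration of 1 μM. Binding is reported as percent of control, defined relative to a DMSO control.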

[10] = molecular target: Serine/threonine-protein kinase STK11 (Homo sapiens) (UniProt Q15831); test: Binding affinity to wild-type human full length LKB1 (M1 to Q433 residues) expressed in bacterial expression system assessed as remaining unbound target protein level at 1000 nM by Kinomescan method relative to control; procedure, shortened: as §2
[11] = molecular target: Serine/threonine-protein kinase MARK2 (Homo sapiens) (UniProt Q7KZI7); test: Binding affinity to wild-type human partial length MARK2 (M1 to R450 residues) expressed in bacterial expression system assessed as remaining unbound target protein level at 1000 nM by Kinomescan method relative to control
[12] = molecular target: Serine/threonine-protein kinase NIM1 (Homo sapiens) (UniProt Q8IY84); test: Binding affinity to wild-type human partial length NIM1 (Q44 to N355 residues) expressed in mammalian expression system assessed as remaining unbound target protein level at 1000 nM by Kinomescan method relative to control
Sequence of Serine/threonine-protein kinase NIM1 (Homo sapiens) (Q8IY84 whole entry, the tested form may be a part): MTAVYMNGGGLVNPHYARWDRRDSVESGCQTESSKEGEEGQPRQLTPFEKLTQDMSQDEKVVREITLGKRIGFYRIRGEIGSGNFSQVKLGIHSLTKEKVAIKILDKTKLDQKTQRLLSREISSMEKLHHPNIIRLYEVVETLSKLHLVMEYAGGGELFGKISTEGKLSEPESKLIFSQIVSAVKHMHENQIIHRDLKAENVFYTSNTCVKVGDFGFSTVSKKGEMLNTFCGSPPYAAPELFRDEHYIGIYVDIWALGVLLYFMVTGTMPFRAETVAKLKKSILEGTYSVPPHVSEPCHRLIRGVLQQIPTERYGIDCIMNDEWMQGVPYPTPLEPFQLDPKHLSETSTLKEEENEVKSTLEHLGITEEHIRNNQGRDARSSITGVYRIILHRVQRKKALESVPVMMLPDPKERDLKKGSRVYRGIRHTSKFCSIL

[13] = molecular target: Cyclin-dependent kinase 15 (Homo sapiens) (UniProt Q96Q40); test: Binding affinity to wild-type human full length PFTAIRE2 (M1 to W384 residues) expressed in bacterial expression system assessed as remaining unbound target protein level at 1000 nM by Kinomescan method relative to control
Procedure, shortened: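 KINOMEscan competition binding profile across a panel of 468 kinases and mutants, with the inhibitor tested at a single concentration of 1 μM. Binding is reported as percent of control, meaning signal relative to a DMSO control.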

[14] = molecular target: Phosphatidylinositol 4-phosphate 5-kinase type-1 gamma (Homo sapiens) (UniProt O60331); test: Binding affinity to wild-type human partial length PIP5K1C (M1 to T668 residues) expressed in mammalian expression system assessed as remaining unbound target protein level at 1000 nM by Kinomescan method relative to control
[15] = molecular target: Serine/threonine-protein kinase Sgk1 (Homo sapiens) (UniProt O00141); test: Binding affinity to wild-type human partial length SGK (I60 to L431 residues) expressed in mammalian expression system assessed as remaining unbound target protein level at 1000 nM by Kinomescan method relative to control
[16] = molecular target: Serine/threonine-protein kinase SIK2 (Homo sapiens) (UniProt Q9H0K1); test: Binding affinity to wild-type human full length SIK2 (M1 to N926 residues) expressed in bacterial expression system assessed as remaining unbound target protein level at 1000 nM by Kinomescan method relative to control; procedure, shortened: as §3
[17] = molecular target: Serine/threonine-protein kinase TAO1 (Homo sapiens) (UniProt Q7L7X3); test: Binding affinity to wild-type human partial length TAOK1 (M1 to A320 residues) expressed in mammalian expression system assessed as remaining unbound target protein level at 1000 nM by Kinomescan method relative to control
Sequence of Serine/threonine-protein kinase TAO1 (Homo sapiens) (Q7L7X3 whole entry, the tested form may be a part): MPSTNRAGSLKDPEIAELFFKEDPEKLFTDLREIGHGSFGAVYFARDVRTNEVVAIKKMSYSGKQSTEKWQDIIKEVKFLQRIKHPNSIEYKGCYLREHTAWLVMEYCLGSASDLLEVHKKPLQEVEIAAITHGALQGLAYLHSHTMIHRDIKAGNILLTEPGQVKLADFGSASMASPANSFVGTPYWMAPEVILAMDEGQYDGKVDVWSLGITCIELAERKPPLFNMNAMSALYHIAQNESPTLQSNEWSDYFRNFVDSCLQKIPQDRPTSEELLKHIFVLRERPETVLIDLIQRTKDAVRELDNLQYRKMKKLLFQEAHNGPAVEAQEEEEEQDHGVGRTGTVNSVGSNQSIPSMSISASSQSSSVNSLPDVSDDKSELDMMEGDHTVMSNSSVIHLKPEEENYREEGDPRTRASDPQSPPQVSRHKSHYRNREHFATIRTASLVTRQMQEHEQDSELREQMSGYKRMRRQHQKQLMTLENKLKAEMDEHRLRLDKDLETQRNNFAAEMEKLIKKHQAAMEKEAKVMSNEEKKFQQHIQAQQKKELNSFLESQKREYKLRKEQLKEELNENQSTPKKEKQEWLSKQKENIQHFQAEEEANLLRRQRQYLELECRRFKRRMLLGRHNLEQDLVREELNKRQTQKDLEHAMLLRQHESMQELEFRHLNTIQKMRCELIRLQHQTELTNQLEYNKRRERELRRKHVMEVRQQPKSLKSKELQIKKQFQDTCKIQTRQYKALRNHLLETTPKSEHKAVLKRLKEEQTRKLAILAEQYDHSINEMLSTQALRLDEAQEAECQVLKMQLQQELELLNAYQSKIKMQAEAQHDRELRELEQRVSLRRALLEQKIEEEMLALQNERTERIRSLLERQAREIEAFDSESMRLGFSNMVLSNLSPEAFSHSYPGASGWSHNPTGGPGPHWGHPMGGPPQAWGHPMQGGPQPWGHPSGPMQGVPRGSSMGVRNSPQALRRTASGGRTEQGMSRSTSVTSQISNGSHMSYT

[18] = molecular target: Transient receptor potential cation channel subfamily M member 6 (Homo sapiens) (UniProt Q9BX84); test: Binding affinity to wild-type human partial length TRPM6 (Q1723 to I1998 residues) expressed in mammalian expression system assessed as remaining unbound target protein level at 1000 nM by Kinomescan method relative to control
Sequence of Transient receptor potential cation channel subfamily M member 6 (Homo sapiens) (Q9BX84 whole entry, the tested form may be a part): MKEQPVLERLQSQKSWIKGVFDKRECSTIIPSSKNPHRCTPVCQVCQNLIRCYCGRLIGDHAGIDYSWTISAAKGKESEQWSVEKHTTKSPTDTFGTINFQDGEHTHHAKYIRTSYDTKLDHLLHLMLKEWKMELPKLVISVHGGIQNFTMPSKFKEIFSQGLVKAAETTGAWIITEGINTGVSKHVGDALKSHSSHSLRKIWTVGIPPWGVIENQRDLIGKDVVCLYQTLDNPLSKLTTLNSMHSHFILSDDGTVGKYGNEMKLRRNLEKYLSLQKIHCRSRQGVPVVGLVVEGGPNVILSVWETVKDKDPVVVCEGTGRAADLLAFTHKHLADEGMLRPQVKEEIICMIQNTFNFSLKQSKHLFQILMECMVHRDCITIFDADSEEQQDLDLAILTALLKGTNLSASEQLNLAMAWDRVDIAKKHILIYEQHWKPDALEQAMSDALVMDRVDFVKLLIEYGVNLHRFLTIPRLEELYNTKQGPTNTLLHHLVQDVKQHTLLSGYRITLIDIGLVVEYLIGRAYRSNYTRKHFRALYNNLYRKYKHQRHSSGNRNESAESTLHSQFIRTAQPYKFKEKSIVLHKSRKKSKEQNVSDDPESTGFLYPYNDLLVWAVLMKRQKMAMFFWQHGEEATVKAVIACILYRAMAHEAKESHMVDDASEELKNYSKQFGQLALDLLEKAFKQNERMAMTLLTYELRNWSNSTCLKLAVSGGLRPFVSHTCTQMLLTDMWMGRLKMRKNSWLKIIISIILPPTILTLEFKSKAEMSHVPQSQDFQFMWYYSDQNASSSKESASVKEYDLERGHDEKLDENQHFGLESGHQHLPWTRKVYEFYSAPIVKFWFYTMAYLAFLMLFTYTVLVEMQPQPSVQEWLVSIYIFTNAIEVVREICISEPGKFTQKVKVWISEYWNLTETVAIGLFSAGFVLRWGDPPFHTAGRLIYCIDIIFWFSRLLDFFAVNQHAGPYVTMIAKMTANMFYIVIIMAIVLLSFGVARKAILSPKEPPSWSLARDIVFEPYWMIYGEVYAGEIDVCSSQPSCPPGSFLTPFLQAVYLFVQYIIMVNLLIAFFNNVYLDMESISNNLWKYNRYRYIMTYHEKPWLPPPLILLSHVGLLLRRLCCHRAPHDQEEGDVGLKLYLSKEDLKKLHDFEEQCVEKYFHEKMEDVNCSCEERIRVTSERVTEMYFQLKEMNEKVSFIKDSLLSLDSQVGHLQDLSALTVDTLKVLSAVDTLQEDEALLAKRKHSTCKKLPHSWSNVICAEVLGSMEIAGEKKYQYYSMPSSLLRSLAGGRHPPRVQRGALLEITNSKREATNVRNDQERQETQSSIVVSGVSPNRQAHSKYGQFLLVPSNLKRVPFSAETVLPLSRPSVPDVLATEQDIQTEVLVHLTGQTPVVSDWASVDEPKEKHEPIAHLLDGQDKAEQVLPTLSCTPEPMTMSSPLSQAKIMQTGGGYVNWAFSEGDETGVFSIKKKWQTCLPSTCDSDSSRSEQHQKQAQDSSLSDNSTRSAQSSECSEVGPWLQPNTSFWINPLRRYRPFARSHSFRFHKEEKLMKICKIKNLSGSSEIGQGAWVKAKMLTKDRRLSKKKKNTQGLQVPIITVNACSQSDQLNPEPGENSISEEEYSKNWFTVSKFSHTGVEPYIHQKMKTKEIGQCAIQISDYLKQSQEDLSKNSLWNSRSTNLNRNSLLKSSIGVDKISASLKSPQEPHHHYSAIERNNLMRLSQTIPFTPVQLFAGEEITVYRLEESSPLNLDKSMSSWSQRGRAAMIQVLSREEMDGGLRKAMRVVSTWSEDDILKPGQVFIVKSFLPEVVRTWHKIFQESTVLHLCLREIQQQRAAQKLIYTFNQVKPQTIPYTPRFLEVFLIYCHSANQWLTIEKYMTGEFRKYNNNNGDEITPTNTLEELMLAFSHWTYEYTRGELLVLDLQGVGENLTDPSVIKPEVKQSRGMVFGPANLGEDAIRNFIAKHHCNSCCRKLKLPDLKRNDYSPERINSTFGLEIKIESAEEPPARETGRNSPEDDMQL

## COCCN[C@H]1CC[C@H](Nc2cc(-c3csc(NCC4(C#N)CCOCC4)n3)c(Cl)cn2)CC1
MV4-11
  GI50: 12 nM
GISTT1
  GI50: 2.1 nM
MOLM-13
  GI50: 12 nM
[1]
  half-life: 103 min
[2]
  Activity: 100%
[3]
  Activity: 78%
[4]
  Activity: 1.8%
[5]
  Activity: 96%
[6]
  Activity: 92%
[7]
  Activity: 95%
[8]
  Activity: 84%
[9]
  Activity: 57%
[10]
  Activity: 100%
[11]
  Activity: 100%
[12]
  Activity: 96%
[13]
  Activity: 66%
[14]
  Activity: 100%
[15]
  Activity: 70%
[16]
  Activity: 100%
[17]
  Activity: 36%
[18]
  Activity: 89%
